Calls of active or inactive are those of the source. No cut-off for these calls is given here.
Assays:
[1] = Selectivity index, ratio of IC50 for African green monkey Vero cells to IC50 for Trypanosoma cruzi TINF/CH/1956/Tulahuen DTU 6 trypamastigotes derived from infected Balb/c albino mouse; assay type: toxicity; conditions: read-out: Ratio IC50
Method in brief: (§1)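 SI is Vero IC50 divided by the IC50 for the stated parasite form. For Vero cytotoxicity, cells were seeded at 1.25×10^4 mL^-1 with compounds at 1000–1 µM, incubated 48 h, then given resazurin for a further 24 h (72 h total), with absorbance read at 570/600 nm. Triplicate, four determinations.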

[2] = target: Superoxide dismutase [Cu-Zn] (Homo sapiens, UniProt P00441); assay: Inhibition of human erythrocyte CuZn-SOD by UV-Visible spectrophotometric method
Chain of Superoxide dismutase [Cu-Zn] (P00441 whole entry): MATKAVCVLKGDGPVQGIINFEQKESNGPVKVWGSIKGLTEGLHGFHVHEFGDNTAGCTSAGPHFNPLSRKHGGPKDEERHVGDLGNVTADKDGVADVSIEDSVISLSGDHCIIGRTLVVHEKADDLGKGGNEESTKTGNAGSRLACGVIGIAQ
Method in brief: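 SOD activity of parasite Fe-SOD and human CuZn-SOD was measured spectrophotometrically by the Beyer and Fridovich method, with compounds at 1–100 µM. Values are averages of three rate determinations; IC50 was obtained by linear regression and differences were tested by Newman-Keuls.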

[3] = tested on: Trypanosoma cruzi; assay: Antitrypanosomal activity against Trypanosoma cruzi MHOM/Pe/2011/Arequipa DTU 5 trypamastigotes infected in Balb/c mouse assessed as reduction in Ig-G level in serum at 100 mg/kg, po pretreated once daily for 5 consecutive days starting from day 10 post infection followed by cyclophosphamide-induced immunosuppression on day 100 post infection every 4 days for a maximum of 3 doses measured on day 127 post infection by ELISA; assay type: functional, organism-based
[4] = tested on: Trypanosoma cruzi; assay: Trypanocidal activity against Trypanosoma cruzi MHOM/Pe/2011/Arequipa DTU 5 epimastigotes after 48 hrs by resazurin dye based assay; assay type: functional, organism-based; conditions: MHOM/Pe/2011/Arequipa DTU 5, 48 h
Method in brief: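 Exponential-phase epimastigotes were seeded at 5×10^5 mL^-1 with compounds at 100–0.2 µM (DMSO 0.01% v/v) at 28 °C. After 48 h, resazurin was added for another 24 h. SDS was then added and absorbance read at 570 and 600 nm.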

[5] = tested on: Trypanosoma cruzi; assay: Trypanocidal activity against Trypanosoma cruzi IRHOD/CO/2008/SN3 DTU 1 amastigotes infected in African green monkey Vero cells after 72 hrs by Giemsa-staining based microscopic assay; assay type: functional, organism-based; conditions: IRHOD/CO/2008/SN3 DTU 1, Vero
Method in brief: (§2)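 Vero cells were seeded at 1×10^4/well on coverslips. After 24 h they were infected with culture-derived trypomastigotes (MOI 1:10, 24 h), then washed. Compounds were added at 100–0.2 µM (DMSO 0.01% v/v) for 72 h at 37 °C, 5% CO2. Slides were methanol-fixed and Giemsa-stained; amastigotes and infected cells were counted over 500 host cells. IC50 was derived by curve fitting; triplicate wells, four separate determinations.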

[6] = tested on: Trypanosoma cruzi; assay: Trypanocidal activity against Trypanosoma cruzi TINF/CH/1956/Tulahuen DTU 6 amastigotes infected in African green monkey Vero cells after 72 hrs by Giemsa-staining based microscopic assay; assay type: functional, organism-based; conditions: TINF/CH/1956/Tulahuen DTU 6, Vero; method in brief: as §2
[7] = tested on: Mus musculus; assay: Toxicity in Balb/c mouse assessed as reduction in body mass at […], po once daily for 5 consecutive days starting from day 10 post infection relative to control; assay type: organism-based; parameters: scale not given: the % may be the effect or the level left; conditions: in vivo
Method in brief: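 Infected female BALB/c mice, six per group, received oral doses of 20 mg·kg^-1/day for 5 consecutive days (total 100 mg·kg^-1) in 5% DMSO/0.5% HPMC vehicle, from day 10 or day 75 pi. Body mass and deaths were monitored during and after treatment.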

[8] = tested on: Mus musculus; assay: (§3) Hepatotoxicity in Balb/c mouse infected with Trypanosoma cruzi MHOM/Pe/2011/Arequipa DTU 5 trypamastigotes assessed as change in total bilirubin level at […], po once daily for 5 consecutive days starting from day 10 post infection measured on day 127 post infection by biochemical analysis relative to control; assay type: toxicity, organism-based; conditions: in vivo
Method in brief: (§4)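 Serum clinical chemistry in Arequipa-infected female BALB/c mice. Oral 20 mg·kg-1 per day for 5 days, started day 10 or day 75 pi. Samples taken at day 16 pi or day 81 pi, and on necropsy day. Markers: CK-MB and LDH (U/L), AST, ALT and alkaline phosphatase (U/L), total bilirubin. Results scored relative to infected untreated controls; uninfected reference n = 15.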

[9] = tested on: Mus musculus; assay: as §3, with “alkaline phosphatase” for “total bilirubin”, “75” for “10”; assay type: toxicity, organism-based; conditions: in vivo; method in brief: as §4
[10] = tested on: Trypanosoma cruzi; assay: Trypanocidal activity against Trypanosoma cruzi MHOM/Pe/2011/Arequipa DTU 5 amastigotes infected in African green monkey Vero cells assessed as reduction in infected cells after 72 hrs by Giemsa-staining based microscopic assay; assay type: functional, organism-based; conditions: MHOM/Pe/2011/Arequipa DTU 5, Vero
Method in brief: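 Infected Vero cell cultures were exposed for 72 h to a range of concentrations. Infected cells were counted microscopically on Giemsa-stained preparations and expressed relative to infected untreated controls. Values are means of three separate determinations; IC50 was derived by curve fitting.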

[11] = tested on: Trypanosoma cruzi; assay: Trypanocidal activity against Trypanosoma cruzi IRHOD/CO/2008/SN3 DTU 1 trypamastigotes derived from infected Balb/c albino mouse after 24 hrs by resazurin dye based assay; assay type: functional, organism-based; conditions: IRHOD/CO/2008/SN3 DTU 1, 24 h
Method in brief: (§5)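 Bloodstream trypomastigotes taken from mice at peak parasitaemia were seeded at 2×10^6 mL^-1 in RPMI with 10% FBS. Compounds were added at 50–0.2 µM and incubated 24 h at 37 °C, 5% CO2, then with resazurin for 4 h. SDS was added and absorbance read at 570/600 nm. IC50 was fitted; triplicate, four separate determinations.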

[12] = tested on: Trypanosoma cruzi; assay: Antitrypanosomal activity against Trypanosoma cruzi MHOM/Pe/2011/Arequipa DTU 5 trypamastigotes infected in Balb/c mouse assessed as reduction in splenomegaly at 100 mg/kg, po once daily for 5 consecutive days starting from day 75 post infection measured on day 127 post infection relative to control; assay type: functional; parameters: scale not given: the % may be the effect or the level left
[13] = tested on: Mus musculus; assay: Hepatotoxicity in Balb/c mouse infected with Trypanosoma cruzi MHOM/Pe/2011/Arequipa DTU 5 trypamastigotes assessed as change in total bilirubin level at […], po once daily for 5 consecutive days starting from day 75 post infection measured on day 127 post infection by biochemical analysis relative to control; assay type: toxicity, organism-based; conditions: in vivo
[14] = Selectivity index, ratio of IC50 for African green monkey Vero cells to IC50 for Trypanosoma cruzi MHOM/Pe/2011/Arequipa DTU 5 amastigotes infected in African green monkey Vero cells; assay type: toxicity; conditions: read-out: Ratio IC50; method in brief: as §1
[15] = Selectivity index, ratio of IC50 for African green monkey Vero cells to IC50 for Trypanosoma cruzi TINF/CH/1956/Tulahuen DTU 6 epimastigotes; assay type: toxicity; conditions: read-out: Ratio IC50; method in brief: as §1
[16] = tested on: Trypanosoma cruzi; assay: Trypanocidal activity against Trypanosoma cruzi TINF/CH/1956/Tulahuen DTU 6 trypamastigotes derived from infected Balb/c albino mouse after 24 hrs by resazurin dye based assay; assay type: functional, organism-based; conditions: TINF/CH/1956/Tulahuen DTU 6, 24 h; method in brief: as §5
[17] = tested on: Trypanosoma cruzi; assay: Trypanocidal activity against Trypanosoma cruzi MHOM/Pe/2011/Arequipa DTU 5 amastigotes infected in African green monkey Vero cells after 72 hrs by Giemsa-staining based microscopic assay; assay type: functional, organism-based; conditions: MHOM/Pe/2011/Arequipa DTU 5, Vero; method in brief: as §2
[18] = Selectivity index, ratio of IC50 for African green monkey Vero cells to IC50 for Trypanosoma cruzi IRHOD/CO/2008/SN3 DTU 1 epimastigotes; assay type: toxicity; conditions: read-out: Ratio IC50; method in brief: as §1
[19] = Selectivity index, ratio of IC50 for African green monkey Vero cells to IC50 for Trypanosoma cruzi IRHOD/CO/2008/SN3 DTU 1 trypamastigotes derived from infected Balb/c albino mouse; assay type: toxicity; conditions: read-out: Ratio IC50; method in brief: as §1
[20] = tested on: Trypanosoma cruzi; assay: Antitrypanosomal activity against Trypanosoma cruzi MHOM/Pe/2011/Arequipa DTU 5 epimastigotes assessed as reduction in mitochondrial membrane potential at IC25 after 72 hrs by Rho123 staining based flow cytometry relative to control; assay type: functional; parameters: scale not given: the % may be the effect or the level left
Method in brief: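 Arequipa epimastigotes were exposed at IC25 for 72 h, then labelled with Rhodamine 123 and analysed by flow cytometry. Result is % alteration in mitochondrial membrane potential versus untreated control.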

| SMILES | selectivity ratio [1] | IC50 [2] [µM] | Activity [3] | IC50 [4] [µM] | IC50 [5] [µM] | IC50 [6] [µM] | Activity [7] [%] | Activity [8] [%] | Activity [9] [%] | IC50 [10] [µM] | IC50 [11] [µM] | Activity [12] | Activity [13] [%] | selectivity ratio [14] | selectivity ratio [15] | IC50 [16] [µM] | IC50 [17] [µM] | selectivity ratio [18] | selectivity ratio [19] | Activity [20] [%] |
| --- | --- | --- | --- | --- | --- | --- | --- | --- | --- | --- | --- | --- | --- | --- | --- | --- | --- | --- | --- | --- |
| COc1ccc(C(=O)CCN2CCN(c3ccc(Cl)cc3)CC2)cc1 | 103 | 100 | Active | 9.5 | 5.8 | 3.8 | > 10 | < 10 | < 10 | 6.4 | 3.9 | 68% | < 10 | 82.4 | 40.9 | 2.9 | 3.6 | 47.8 | 76.1 | 27.4 |
| O=C(Cn1ccnc1[N+](=O)[O-])NCc1ccccc1 [BENZNIDAZOLE] |  |  |  |  |  | 10 |  |  |  | 15.1 |  |  |  |  |  | 15.1 | 8.3 |  |  | 35.4 |
| COc1ccc(C(=O)CCN2CCN(c3ccc(F)cc3)CC2)cc1 | 47.4 | 146 | inactive | 1.4 | 3.1 | 1.6 | > 10 | < 10 | < 10 | 1.9 | 1.4 | Active | < 10 | 88.7 | 30.2 | 1.2 | 0.6 | 27.9 | 39.9 | 25.6 |
| COc1ccc(C(=O)CCN2CCN(c3ccc([N+](=O)[O-])cc3)CC2)cc1 | 40.6 | > 100 | inactive | 31.6 | 30.5 | 33.6 | > 10 | < 10 | < 10 | 47.9 | 3.1 | Active | < 10 | 20 | 15.7 | 14.5 | 29.4 | 26.7 | 187 | 76.3 |

Reference: ChEMBL document CHEMBL4118256, “Second Generation of Mannich Base-Type Derivatives with in Vivo Activity against Trypanosoma cruzi” (J Med Chem, 2018)
